Source: ChEMBL document CHEMBL1126251, “alpha-Methylated analogues of triiodothyroalkanoic acids: synthesis and biological activity” (J Med Chem, 1992)
Where “and” joins values, the source holds several entries; their conditions need not be identical. Identical values can stand only once.

Key:
[1] = molecular target: T1, NADP-dependent malic enzyme (Rattus norvegicus) (UniProt P13697); experiment: Effect on rat hepatic Malic enzyme activity relative to L-T3.
T1 sequence (whole entry): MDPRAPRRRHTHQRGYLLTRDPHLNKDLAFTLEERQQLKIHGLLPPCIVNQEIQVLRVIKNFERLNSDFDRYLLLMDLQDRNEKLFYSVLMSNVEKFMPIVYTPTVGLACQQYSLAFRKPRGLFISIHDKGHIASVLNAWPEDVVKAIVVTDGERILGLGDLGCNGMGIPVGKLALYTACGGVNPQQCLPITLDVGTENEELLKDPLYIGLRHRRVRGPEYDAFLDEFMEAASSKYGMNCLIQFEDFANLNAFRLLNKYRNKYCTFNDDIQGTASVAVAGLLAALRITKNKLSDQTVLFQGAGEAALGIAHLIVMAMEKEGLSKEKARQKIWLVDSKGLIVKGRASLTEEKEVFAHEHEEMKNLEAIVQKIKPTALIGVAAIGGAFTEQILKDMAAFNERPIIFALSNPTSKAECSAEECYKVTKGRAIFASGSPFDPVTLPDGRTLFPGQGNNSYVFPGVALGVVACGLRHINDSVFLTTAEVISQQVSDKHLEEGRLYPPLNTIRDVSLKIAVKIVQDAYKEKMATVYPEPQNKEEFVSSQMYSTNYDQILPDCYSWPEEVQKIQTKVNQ

[2] = molecular target: T2, Glycerol-3-phosphate dehydrogenase [NAD(+)], cytoplasmic (Rattus norvegicus) (UniProt O35077); experiment: Effect on rat hepatic alpha-glycerophosphate dehydrogenase (GPD) activity 3 days after injection of 10e-6 mol/kg.
T2 sequence (whole entry): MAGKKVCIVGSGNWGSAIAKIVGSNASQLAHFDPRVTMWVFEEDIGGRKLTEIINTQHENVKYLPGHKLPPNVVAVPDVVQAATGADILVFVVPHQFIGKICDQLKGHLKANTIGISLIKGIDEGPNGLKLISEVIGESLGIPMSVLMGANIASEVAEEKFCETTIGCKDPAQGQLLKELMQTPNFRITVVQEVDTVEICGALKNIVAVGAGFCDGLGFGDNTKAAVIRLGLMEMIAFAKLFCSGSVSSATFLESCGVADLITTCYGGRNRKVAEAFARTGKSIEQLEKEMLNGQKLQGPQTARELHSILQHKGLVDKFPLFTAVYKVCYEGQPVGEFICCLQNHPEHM

[3] = molecular target: T2, Glycerol-3-phosphate dehydrogenase [NAD(+)], cytoplasmic (Rattus norvegicus); experiment: Effect on rat hepatic alpha-glycerophosphate dehydrogenase (GPD) activity relative to L-T3.
[4] = molecular target: T1, NADP-dependent malic enzyme (Rattus norvegicus); experiment: Effect on rat hepatic malic enzyme(ME) activity 3 days after injection of 10e-6 mol/kg.
Method in brief: (§1)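 Liver homogenized in 0.25 M sucrose, 1 mM EDTA, 100 mM Tris pH 7.5, then spun at 2000g and 40000g to give cytoplasmic fraction. Malic enzyme activity followed as NADP+ reduction at 340 nm, normalized to Bradford protein. Reported as increase over vehicle controls, nmol/min per mg protein. Two rats per dose, duplicate assays.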

[5] = molecular target: T2, Glycerol-3-phosphate dehydrogenase [NAD(+)], cytoplasmic (Rattus norvegicus); experiment: Effect on rat hepatic alpha-glycerophosphate dehydrogenase (GPD) activity 3 days after injection of 10e-5 mol/kg.
[6] = molecular target: T1, NADP-dependent malic enzyme (Rattus norvegicus); experiment: Effect on rat hepatic malic enzyme(ME) activity relative to L-T3.
Rattus norvegicus [7] = species on record: Rattus norvegicus; experiment: Affinity to rat hepatic nuclei relative to L-T3.; type: functional
Method in brief: (§2)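 Hepatic nuclear fraction from thyroidectomized rats in 0.25 M sucrose, 1.1 mM MgCl2, 2 mM EDTA, 5 mM DTT, 20 mM Tris pH 7.85 (83 μg DNA/mL). Incubated with [125I]-L-T3 (final 0.075 nM) and competitor at 0.025–100 nM, five to eight concentrations, quadruplicate. Nonspecific binding measured with 1 μM unlabeled T3. IC50 from Hill plot x-intercept; Ki calculated from IC50; relative affinity = Ki(L-T3)/Ki(analogue).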

[8] = molecular target: T1, NADP-dependent malic enzyme (Rattus norvegicus); experiment: Effect on rat hepatic Malic enzyme activity 3 days after injection of 10e-6 mol/kg.; method in brief: as §1
[9] = molecular target: T2, Glycerol-3-phosphate dehydrogenase [NAD(+)], cytoplasmic (Rattus norvegicus); experiment: Effect on rat hepatic glycerophosphate dehydrogenase alpha (GPD) activity relative to L-T3.
[10] = molecular target: T1, NADP-dependent malic enzyme (Rattus norvegicus); experiment: Effect on rat hepatic Malic enzyme activity 3 days after injection of 10e-5 mol/kg.; method in brief: as §1
[11] = molecular target: T2, Glycerol-3-phosphate dehydrogenase [NAD(+)], cytoplasmic (Rattus norvegicus); experiment: Effect on rat hepatic glycerophosphate dehydrogenase alpha (GPD) activity 3 days after injection of 10e-6 mol/kg.
[12] = (§3) In vitro concentration required to displace [125I]L-T3 from rat hepatic nuclei.
Rattus norvegicus [13] = experiment: Effect on the plasma cholesterol levels after subcutaneous administration of 8 nmol/kg in Dawley rats.; type: functional; set-up: unit: mg/dL
Method in brief: (§4)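 Normal Sprague-Dawley rats (265 ± 10 g) on pellet diet with 2% cholesterol and 1% cholic acid for 7 days, given daily subcutaneous injections at 4–16 nmol/kg. Five rats per group; values in mg/dL ± SD. Significance tested against vehicle-treated cholesterol-diet controls.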

Rattus norvegicus [14] = experiment: Effect on the plasma cholesterol levels after subcutaneous administration of 16 nmol/kg in Dawley rats. p < 0.01; type: functional; method in brief: as §4
Rattus norvegicus [15] = experiment: Effect on the plasma cholesterol levels after subcutaneous administration of 4 nmol/kg in Dawley rats.; type: functional; method in brief: as §4
Rattus norvegicus [16] = species on record: Rattus norvegicus; experiment: as §3; type: functional, organism-based; method in brief: as §2
Rattus norvegicus [17] = experiment: Effect on the plasma cholesterol levels after subcutaneous administration of 16 nmol/kg in Dawley rats.; type: functional; method in brief: as §4
[18] = In vitro concentration required to displace [125I]L-T3 from Thyroid receptor of rat hepatic nuclei.; method in brief: as §2
[19] = Affinity to rat hepatic nuclei relative to L-T3 (Thyroid receptor).; method in brief: as §2

Structure (SMILES)	T3 (Rattus norvegicus [7]) [%]	ME increase (nM min-1 mg-1) [8]	L-T3 [1] [%]	L-T3 [9] [%]	ME increase (nM min-1 mg-1) [10]	Activity (Rattus norvegicus [13])	Activity (Rattus norvegicus [15])	other results
CC(C(=O)O)c1cc(I)c(Oc2ccc(O)c(I)c2)c(I)c1 (racemic) [listing 1 of 2 here]	–	–	–	–	–	–	–	ME increase (nM min-1 mg-1) [1]: 15.5; GDP activity (nM min-1 mg-1) [2]: 1.5; L-T3 [3]: 31%; ME increase (nM min-1 mg-1) [4]: 5.6; GDP activity (nM min-1 mg-1) [5]: 6.6; L-T3 [6]: 41%
O=C(O)Cc1cc(I)c(Oc2ccc(O)c(I)c2)c(I)c1 [TIRATRICOL]	199	–	–	–	–	–	–	ME increase (nM min-1 mg-1) [1]: 22.5; GDP activity (nM min-1 mg-1) [2]: 4.8; L-T3 [3]: 69%; ME increase (nM min-1 mg-1) [4]: 13; GDP activity (nM min-1 mg-1) [5]: 12.9; L-T3 [6]: 69%
CC(Cc1cc(I)c(Oc2ccc(O)c(I)c2)c(I)c1)C(=O)O (racemic)	61	13.1	62	77	18.6	–	–	GDPactivity (nM min-1 mg-1) [11]: 7.8 and 12.1; Ki [12]: 2.56 nM
O=C(O)CCc1cc(I)c(Oc2ccc(O)c(I)c2)c(I)c1 [THYROPROPIC ACID]	–	5.5	36	43	12.9	285	–	Activity (Rattus norvegicus [14]): 202
CC(C(=O)O)c1cc(I)c(Oc2ccc(O)c(I)c2)c(I)c1 (racemic) [listing 2 of 2 here]	17	–	–	–	–	216	259	Ki (Rattus norvegicus [16]): 9.03 nM
N[C@@H](Cc1cc(I)c(Oc2ccc(O)c(I)c2)c(I)c1)C(=O)O [LIOTHYRONINE]	100	19.5	100	100	31.8	138	251	GDPactivity (nM min-1 mg-1) [11]: 7.5 and 18.3; Activity (Rattus norvegicus [17]): 101
CC(N)(Cc1cc(I)c(Oc2cc(I)c(O)c(I)c2)c(I)c1)C(=O)O (stereo not given)	–	–	–	–	–	–	–	Ki [18]: 63.3 nM; Relative affinity [19]: 2%
CC(Cc1cc(I)c(Oc2cc(I)c(O)c(I)c2)c(I)c1)C(=O)O (racemic)	12	6.8	42	36	14.7	–	–	Ki [12]: 13 nM
CC(C(=O)O)c1cc(I)c(Oc2ccc(O)c(I)c2)c(I)c1 (stereo in doubt)	–	–	–	–	–	147	262	Activity (Rattus norvegicus [17]): 119
